# Reference: ChEMBL document CHEMBL3352559, “Synthesis and pharmacological investigation of aralkyl diamine derivatives as potential triple reuptake inhibitors” (Eur J Med Chem, 2014)
# What was measured:
# [1] = target: T1, Sodium-dependent dopamine transporter (Homo sapiens, UniProt Q01959); assay: Displacement of [3H]BTCP from human DAT at 10 uM relative to control
# Outline: (§1)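 Outsourced CNS panel of 55 receptor binding assays run by Cerep. Compound tested at 10 μM, the default primary-binding concentration, with inhibition expressed relative to control. Inhibition above 50% taken as a significant effect.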
# [2] = test system: Salmonella typhimurium; assay: Mutagenic activity in Salmonella typhimurium TA98 assessed as number of reversion mutation at 1000 ug/plate; assay type: toxicity, organism-based; conditions: salmonella enterica subsp. enterica serovar typhimurium
# Outline: (§2)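 Ames reversion test in Salmonella typhimurium TA98 and TA100, with and without rat liver S9 metabolic activation. Compound was dissolved in DMSO and added at 3–5000 μg/plate. Each dose, vehicle and positive control was plated in triplicate, and revertant colonies were counted.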
# [3] = target: Sodium-dependent serotonin transporter (Homo sapiens, UniProt P31645); assay: Inhibition of [3H]-serotonin uptake in human SERT expressed in HEK293 cells by scintillation counting; assay type: cell-based
# Chain of Sodium-dependent serotonin transporter (P31645 whole entry): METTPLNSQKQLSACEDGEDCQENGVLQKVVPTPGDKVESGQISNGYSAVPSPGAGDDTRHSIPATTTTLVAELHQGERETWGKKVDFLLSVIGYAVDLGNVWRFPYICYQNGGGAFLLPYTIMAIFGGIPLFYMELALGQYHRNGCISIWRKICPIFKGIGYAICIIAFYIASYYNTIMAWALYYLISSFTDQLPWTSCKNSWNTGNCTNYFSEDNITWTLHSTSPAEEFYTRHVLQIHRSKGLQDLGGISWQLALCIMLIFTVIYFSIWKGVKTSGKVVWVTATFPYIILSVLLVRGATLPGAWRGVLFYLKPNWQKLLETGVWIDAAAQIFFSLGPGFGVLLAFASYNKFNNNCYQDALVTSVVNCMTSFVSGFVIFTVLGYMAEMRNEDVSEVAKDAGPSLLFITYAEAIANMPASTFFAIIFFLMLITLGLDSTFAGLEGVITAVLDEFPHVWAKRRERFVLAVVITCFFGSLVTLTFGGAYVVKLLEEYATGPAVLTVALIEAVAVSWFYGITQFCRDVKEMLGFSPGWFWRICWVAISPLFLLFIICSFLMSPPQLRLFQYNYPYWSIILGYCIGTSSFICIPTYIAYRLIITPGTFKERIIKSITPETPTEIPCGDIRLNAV
# [4] = target: T1, Sodium-dependent dopamine transporter; assay: Inhibition of [3H]-DA uptake in human dopamine transporter expressed in HEK293 cells by scintillation counting; assay type: cell-based
# [5] = test system: Salmonella typhimurium; assay: Mutagenic activity in Salmonella typhimurium TA100 assessed as number of reversion mutation at 300 ug/plate; assay type: toxicity, organism-based; conditions: salmonella enterica subsp. enterica serovar typhimurium; outline: as §2
# [6] = test system: Salmonella typhimurium; assay: Mutagenic activity in Salmonella typhimurium TA100 assessed as number of reversion mutation at 1000 ug/plate; assay type: toxicity, organism-based; conditions: salmonella enterica subsp. enterica serovar typhimurium; outline: as §2
# [7] = test system: Rattus norvegicus; assay: Antidepressant activity in po dosed rat assessed as reduction in immobility time by forced swimming test; assay type: functional, organism-based
# Outline: (§3)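 Male rats dosed orally at 5, 10 or 20 mg/kg alongside vehicle and venlafaxine 30 mg/kg PO groups. 1 h post-dose, each rat placed in a glass cylinder (40 cm × 18 cm) holding 15 cm of 25 ± 1 °C water. Immobility time recorded over a 6 min trial; significant main effects followed by post hoc Fisher's test.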
# [8] = test system: Rattus norvegicus; assay: Antidepressant activity in rat assessed as reduction in immobility time at 10 mg/kg, po by forced swimming test relative to control; assay type: functional; outline: as §3
# [9] = Acute toxicity in KM mouse assessed as survival at 900 mg/kg, po up to 14 days (reference value: 100%); assay type: organism-based; set-up: dose 900 mg/kg, route oral; conditions: in vivo
# [10] = Acute toxicity in KM mouse assessed as survival at 750 mg/kg, po up to 14 days (reference value: 100%); assay type: organism-based; set-up: dose 750 mg/kg, route oral; conditions: in vivo
# [11] = AUC (0 to time) in Sprague-Dawley rat at 2 mg/kg, po; assay type: ADME, organism-based; set-up: dose 2 mg/kg, route oral; conditions: plasma
# Outline: (§4)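 Male SD rats, fasted overnight until 6 h post-dose. PO group received single 2 mg/kg with heparinized blood sampled at 5, 15, 30 min, 1, 2, 4, 8, 24 h. IV group received single 0.5 mg/kg via femoral vein with sampling at 5, 15, 30 min, 1, 2, 4 h. Plasma stored at -40 °C, quantified by LC/MS/MS; 24 rats per group.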
# [12] = AUC (0 to infinity) in Sprague-Dawley rat at 0.5 mg/kg, iv; assay type: ADME, organism-based; set-up: time infinity, dose 0.5 mg/kg, route intravenous; conditions: plasma; outline: as §4
# [13] = Mean residence time in Sprague-Dawley rat at 2 mg/kg, po; assay type: ADME, organism-based; set-up: dose 2 mg/kg, route oral; conditions: in vivo
# [14] = Apparent volume of distribution during terminal phase in Sprague-Dawley rat at 2 mg/kg, po; assay type: ADME, organism-based; set-up: dose 2 mg/kg, route oral; conditions: in vivo, read-out: Vz/F; outline: as §4
# [15] = Cmax in Sprague-Dawley rat at 2 mg/kg, po; assay type: ADME, organism-based; set-up: dose 2 mg/kg, route oral; conditions: in vivo; outline: as §4
# [16] = Cmax in Sprague-Dawley rat at 0.5 mg/kg, iv; assay type: ADME, organism-based; set-up: dose 0.5 mg/kg, route intravenous; conditions: in vivo; outline: as §4
# [17] = Oral bioavailability in Sprague-Dawley rat at 2 mg/kg; assay type: ADME, organism-based; conditions: in vivo
# [18] = Ratio of drug level in Sprague-Dawley rat brain to plasma at 0.5 mg/kg iv after 0.08 hrs; assay type: ADME, organism-based; set-up: dose 0.5 mg/kg, route intravenous; conditions: read-out: BPR
# [19] = Ratio of drug level in Sprague-Dawley rat brain to plasma at 0.5 mg/kg iv after 0.50 hrs; assay type: ADME, organism-based; set-up: dose 0.5 mg/kg, route intravenous; conditions: read-out: BPR
# [20] = Ratio of drug level in Sprague-Dawley rat brain to plasma at 0.5 mg/kg iv after 4 hrs; assay type: ADME, organism-based; set-up: dose 0.5 mg/kg, route intravenous; conditions: read-out: BPR
# [21] = target: Adenosine receptor A1 (Homo sapiens) (UniProt P30542); assay: Displacement of [3H]-DPCPX from human adenosine A1 receptor at 10 uM relative to control; outline: as §1
# [22] = target: Adrenergic receptor alpha-1 (Homo sapiens) (UniProt P35348+P25100+P35368); assay: Displacement of [3H]prazosin from alpha1-adrenergic receptor (unknown origin) at 10 uM relative to control
# Outline: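 Outsourced CNS receptor panel (55 binding assays); compound tested at 10 μM in primary radioligand binding; specific binding inhibition expressed relative to control, with >50% inhibition taken as a significant effect.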
# [23] = target: Beta-1 adrenergic receptor (Homo sapiens) (UniProt P08588); assay: Displacement of [3H]CGP-12177 from human beta1-adrenergic receptor at 10 uM relative to control; outline: as §1
# Chain of Beta-1 adrenergic receptor (Homo sapiens) (P08588 whole entry, looked up): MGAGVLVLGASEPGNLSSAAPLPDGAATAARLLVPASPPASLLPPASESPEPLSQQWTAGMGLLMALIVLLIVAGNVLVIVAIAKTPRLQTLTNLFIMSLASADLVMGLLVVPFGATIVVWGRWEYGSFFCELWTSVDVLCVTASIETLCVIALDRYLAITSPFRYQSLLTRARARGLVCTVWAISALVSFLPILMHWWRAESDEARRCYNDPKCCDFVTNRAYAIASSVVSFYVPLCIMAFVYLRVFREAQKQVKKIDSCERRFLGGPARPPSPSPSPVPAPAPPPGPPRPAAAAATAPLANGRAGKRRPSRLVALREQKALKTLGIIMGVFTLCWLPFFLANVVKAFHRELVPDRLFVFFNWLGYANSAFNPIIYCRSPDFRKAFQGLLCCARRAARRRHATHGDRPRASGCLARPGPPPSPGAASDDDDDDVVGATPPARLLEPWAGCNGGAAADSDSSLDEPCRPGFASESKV
# [24] = target: Histamine H1 receptor (Homo sapiens) (UniProt P35367); assay: Displacement of [3H]Pyrilamine from human histamine H1 receptor at 10 uM relative to control; outline: as §1
# Chain of Histamine H1 receptor (Homo sapiens) (P35367 whole entry): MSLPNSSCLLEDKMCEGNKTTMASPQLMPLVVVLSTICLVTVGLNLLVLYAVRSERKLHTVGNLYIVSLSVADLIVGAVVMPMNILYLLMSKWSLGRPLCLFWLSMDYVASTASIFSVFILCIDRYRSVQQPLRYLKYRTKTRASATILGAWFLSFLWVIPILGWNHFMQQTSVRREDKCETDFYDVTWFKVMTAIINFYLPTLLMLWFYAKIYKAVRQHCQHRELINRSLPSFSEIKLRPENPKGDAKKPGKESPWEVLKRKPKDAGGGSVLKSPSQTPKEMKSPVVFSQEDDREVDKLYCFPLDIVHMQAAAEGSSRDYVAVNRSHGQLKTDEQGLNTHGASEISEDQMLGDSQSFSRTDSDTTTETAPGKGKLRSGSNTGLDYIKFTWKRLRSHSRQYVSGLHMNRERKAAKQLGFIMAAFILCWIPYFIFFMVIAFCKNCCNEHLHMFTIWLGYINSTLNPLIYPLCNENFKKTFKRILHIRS
# [25] = target: Muscarinic acetylcholine receptor M3 (Homo sapiens) (UniProt P20309); assay: Displacement of [3H]4-DAMP from human muscarinic M3 receptor at 10 uM relative to control; outline: as §1
# Chain of Muscarinic acetylcholine receptor M3 (Homo sapiens) (P20309 whole entry, looked up): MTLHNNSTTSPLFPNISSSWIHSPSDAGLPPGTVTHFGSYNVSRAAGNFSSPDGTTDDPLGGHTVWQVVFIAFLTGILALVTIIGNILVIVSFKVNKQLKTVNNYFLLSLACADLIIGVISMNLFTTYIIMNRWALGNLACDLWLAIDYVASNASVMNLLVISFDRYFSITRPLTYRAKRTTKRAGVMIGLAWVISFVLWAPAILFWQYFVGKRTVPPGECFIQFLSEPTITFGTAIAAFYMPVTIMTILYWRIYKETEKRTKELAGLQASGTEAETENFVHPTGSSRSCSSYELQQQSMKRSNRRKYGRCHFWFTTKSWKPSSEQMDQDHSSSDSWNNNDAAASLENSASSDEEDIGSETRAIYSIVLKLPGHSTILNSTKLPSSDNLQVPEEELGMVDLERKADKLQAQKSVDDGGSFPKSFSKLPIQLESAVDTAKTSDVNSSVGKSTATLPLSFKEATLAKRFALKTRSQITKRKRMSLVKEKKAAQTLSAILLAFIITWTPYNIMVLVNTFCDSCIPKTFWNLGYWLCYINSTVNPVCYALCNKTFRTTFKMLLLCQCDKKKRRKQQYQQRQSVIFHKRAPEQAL
# [26] = target: Substance-K receptor (Homo sapiens) (UniProt P21452); assay: Displacement of [125I]NKA from human NK2 receptor at 10 uM relative to control; outline: as §1
# Chain of Substance-K receptor (Homo sapiens) (P21452 whole entry): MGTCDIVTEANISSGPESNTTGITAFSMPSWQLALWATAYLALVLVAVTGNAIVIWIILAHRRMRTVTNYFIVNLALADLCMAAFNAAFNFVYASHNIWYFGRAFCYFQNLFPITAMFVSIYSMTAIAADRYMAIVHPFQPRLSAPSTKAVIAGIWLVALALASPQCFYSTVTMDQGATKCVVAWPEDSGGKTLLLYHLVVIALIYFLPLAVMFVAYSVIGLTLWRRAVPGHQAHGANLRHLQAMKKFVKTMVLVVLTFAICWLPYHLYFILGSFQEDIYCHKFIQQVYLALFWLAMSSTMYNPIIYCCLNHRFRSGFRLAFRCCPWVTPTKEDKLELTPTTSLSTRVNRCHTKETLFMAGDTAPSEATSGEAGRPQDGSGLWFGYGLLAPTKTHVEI
# [27] = target: Prostaglandin E2 receptor EP4 subtype (Homo sapiens) (UniProt P35408); assay: Displacement of [3H]PGE2 from human EP4 receptor at 10 uM relative to control; outline: as §1
# Chain of Prostaglandin E2 receptor EP4 subtype (Homo sapiens) (P35408 whole entry): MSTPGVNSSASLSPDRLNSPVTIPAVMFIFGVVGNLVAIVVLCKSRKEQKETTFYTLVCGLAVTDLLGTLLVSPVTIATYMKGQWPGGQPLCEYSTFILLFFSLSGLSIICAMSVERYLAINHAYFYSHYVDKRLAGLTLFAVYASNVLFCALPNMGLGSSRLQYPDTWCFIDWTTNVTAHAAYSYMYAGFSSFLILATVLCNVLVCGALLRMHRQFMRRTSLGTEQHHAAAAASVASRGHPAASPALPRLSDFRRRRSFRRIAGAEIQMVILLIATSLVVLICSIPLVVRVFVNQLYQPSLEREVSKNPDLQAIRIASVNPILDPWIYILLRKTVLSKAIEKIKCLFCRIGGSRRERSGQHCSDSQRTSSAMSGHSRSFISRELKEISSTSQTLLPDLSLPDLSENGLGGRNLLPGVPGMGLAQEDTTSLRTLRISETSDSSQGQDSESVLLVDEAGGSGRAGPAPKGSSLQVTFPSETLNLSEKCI
# [28] = target: 5-hydroxytryptamine receptor 1A (Homo sapiens) (UniProt P08908); assay: Displacement of [3H]OHDPAT from human 5-HT1A receptor at 10 uM relative to control; outline: as §1
# Chain of 5-hydroxytryptamine receptor 1A (Homo sapiens) (P08908 whole entry): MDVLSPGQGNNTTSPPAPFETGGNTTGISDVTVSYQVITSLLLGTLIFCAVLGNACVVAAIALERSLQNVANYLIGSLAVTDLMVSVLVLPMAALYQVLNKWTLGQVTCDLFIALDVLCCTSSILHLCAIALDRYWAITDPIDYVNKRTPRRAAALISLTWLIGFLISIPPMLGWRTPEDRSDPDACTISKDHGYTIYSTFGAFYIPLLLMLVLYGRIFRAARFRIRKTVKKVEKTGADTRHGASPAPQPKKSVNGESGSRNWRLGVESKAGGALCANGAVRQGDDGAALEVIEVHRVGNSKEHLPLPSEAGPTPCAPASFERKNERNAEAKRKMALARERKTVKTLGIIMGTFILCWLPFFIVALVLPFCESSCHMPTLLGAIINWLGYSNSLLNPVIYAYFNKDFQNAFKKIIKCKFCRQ
# [29] = target: 5-hydroxytryptamine receptor 6 (Homo sapiens) (UniProt P50406); assay: Displacement of [3H]LSD from human 5-HT6 receptor at 10 uM relative to control; outline: as §1
# Chain of 5-hydroxytryptamine receptor 6 (Homo sapiens) (P50406 whole entry): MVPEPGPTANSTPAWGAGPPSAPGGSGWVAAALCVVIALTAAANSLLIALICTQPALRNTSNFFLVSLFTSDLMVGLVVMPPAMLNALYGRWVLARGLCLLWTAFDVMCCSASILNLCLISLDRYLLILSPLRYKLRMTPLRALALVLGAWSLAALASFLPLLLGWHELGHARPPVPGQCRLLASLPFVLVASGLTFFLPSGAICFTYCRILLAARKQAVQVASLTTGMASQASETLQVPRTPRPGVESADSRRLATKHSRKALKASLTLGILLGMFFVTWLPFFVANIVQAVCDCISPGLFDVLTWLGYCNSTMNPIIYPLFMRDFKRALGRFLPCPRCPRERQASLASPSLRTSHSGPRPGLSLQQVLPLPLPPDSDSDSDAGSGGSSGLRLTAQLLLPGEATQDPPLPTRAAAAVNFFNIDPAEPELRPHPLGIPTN
# [30] = target: Somatostatin receptor (Homo sapiens) (UniProt P35346+P30874+P31391+P30872+P32745); assay: Displacement of [125ITyr11- somatostatin-14 from sst receptor (unknown origin) at 10 uM relative to control; assay type: protein assay; outline: as §1
# [31] = target: Vasopressin V1a receptor (Homo sapiens) (UniProt P37288); assay: Displacement of [3H]AVP from human V1a receptor at 10 uM relative to control; outline: as §1
# Chain of Vasopressin V1a receptor (Homo sapiens) (P37288 whole entry, looked up): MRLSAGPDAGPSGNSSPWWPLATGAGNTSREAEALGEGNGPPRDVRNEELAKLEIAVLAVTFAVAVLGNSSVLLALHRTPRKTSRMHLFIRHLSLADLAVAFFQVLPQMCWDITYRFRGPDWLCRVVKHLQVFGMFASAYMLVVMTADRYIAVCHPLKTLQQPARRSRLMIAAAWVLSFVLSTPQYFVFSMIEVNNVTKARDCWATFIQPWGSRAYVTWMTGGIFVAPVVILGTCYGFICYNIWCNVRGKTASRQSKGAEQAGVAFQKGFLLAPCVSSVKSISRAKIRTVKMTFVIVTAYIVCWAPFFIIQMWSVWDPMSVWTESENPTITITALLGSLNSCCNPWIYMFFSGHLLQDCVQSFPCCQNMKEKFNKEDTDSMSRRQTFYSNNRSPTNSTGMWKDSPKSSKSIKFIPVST
# [32] = species on record: Homo sapiens; assay: Inhibition of Na+ channel (unknown origin) at 10 uM by [3H]batrachotoxinin binding assay relative to control
# Outline: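 Radioligand binding was run at a contract laboratory as part of a 55-target CNS receptor panel. Test concentration was 10 μM. Inhibition of specific binding was expressed relative to control, and inhibition greater than 50% was taken as significant.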
# [33] = Drug uptake in Sprague-Dawley rat brain at 0.5 mg/kg ip after 1 hrs
# [34] = Drug uptake in Sprague-Dawley rat brain at 0.5 mg/kg ip after 2 hrs
# [35] = Drug uptake in Sprague-Dawley rat brain at 0.5 mg/kg ip after 0.25 hrs
# T1 sequence (Q01959 whole entry): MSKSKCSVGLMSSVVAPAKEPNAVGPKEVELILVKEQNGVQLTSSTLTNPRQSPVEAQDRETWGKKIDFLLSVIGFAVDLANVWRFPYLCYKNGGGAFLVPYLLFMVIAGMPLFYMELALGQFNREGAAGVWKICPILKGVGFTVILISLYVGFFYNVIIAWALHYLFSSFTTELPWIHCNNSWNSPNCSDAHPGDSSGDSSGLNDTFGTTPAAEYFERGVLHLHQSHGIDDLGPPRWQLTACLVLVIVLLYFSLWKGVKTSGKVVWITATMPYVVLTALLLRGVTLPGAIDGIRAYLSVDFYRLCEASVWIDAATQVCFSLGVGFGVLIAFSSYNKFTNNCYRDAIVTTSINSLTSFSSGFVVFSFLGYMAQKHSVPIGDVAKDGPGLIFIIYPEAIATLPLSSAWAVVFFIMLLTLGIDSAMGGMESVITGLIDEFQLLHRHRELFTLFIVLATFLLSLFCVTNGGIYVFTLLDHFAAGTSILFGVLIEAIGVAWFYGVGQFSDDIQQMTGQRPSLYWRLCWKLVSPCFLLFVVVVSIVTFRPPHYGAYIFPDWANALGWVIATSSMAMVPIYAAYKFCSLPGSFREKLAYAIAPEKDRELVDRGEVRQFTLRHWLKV
smiles,measurement,setting,value
CN(C)CCC(c1ccc(Cl)c(Cl)c1)N1CCOCC1 (stereo not given),inhibition,[1],93.6%
same,Activity,[2],31
same,IC50,[3],378 nM
same,IC50,[4],247 nM
same,Activity,[5],93
same,Activity,[6],87
same,inhibition,[7],Dose-dependent effect
same,inhibition in vivo at 10 mg/kg,[8],47%
same,survival at 336 h,[9],40%
same,survival at 336 h,[10],60%
same,AUC,[11],61 ng·h/mL
same,AUC(0-inf),[12],83.7 ng·h/mL
same,MRT,[13],3.05 h
same,Vd/F,[14],164 L/kg
same,Cmax,[15],26.8 ng/mL
same,Cmax,[16],48.5 ng/mL
same,bioavailability,[17],19.4%
same,Kp at 0.08 h,[18],23.1
same,Kp at 0.5 h,[19],12.3
same,Kp at 4 h,[20],11.4
same,inhibition,[21],8.7%
same,inhibition,[22],2.6%
same,inhibition,[23],11%
same,inhibition,[24],22.7%
same,inhibition,[25],20.6%
same,inhibition,[26],-7%
same,inhibition,[27],-1.2%
same,inhibition,[28],-0.8%
same,inhibition,[29],2.4%
same,inhibition,[30],3.2%
same,inhibition,[31],3.3%
same,inhibition,[32],40.1%
same,concentration at 1 h,[33],425 ng/mL
same,concentration at 2 h,[34],178 ng/mL
same,concentration at 0.25 h,[35],925 ng/mL
